Each structure is given as a SMILES string. Some results are limits rather than exact numbers.

Target in one experiment: not listed separately
In words: Displacement of [3H]WAY-100635 from 5-HT1A receptor in pig cortex membranes. In kind it is cell membranes, Sus scrofa. (In a radioligand displacement assay an active substance lowers the binding of a labelled ligand.)
The term Ki denotes the dissociation constant of the complex between target and ligand, obtained from inhibition or displacement. Low readings indicate a stronger hold on the target, high ones a looser hold on the target. `Cc1ccc(CNCC2(F)CCN(C(=O)C34CC5CC(CC(Br)(C5)C3)C4)CC2)nc1` had a Ki of 0.12 µM.

As for `Cc1ccc(CNCC2(F)CCN(C(=O)c3ccc4[nH]cnc4c3)CC2)nc1`, affinity was put at a Ki of 3.5 µM.

`Cc1ccc(CNCC2(F)CCN(C(=O)c3cc4ccccc4[nH]3)CC2)nc1` showed a Ki of 0.094 µM.

With `Cc1ccc(CNCC2(F)CCN(C(=O)C34CC5CC(C3)CC(C(F)(F)C(F)C(F)(F)F)(C5)C4)CC2)nc1` (configuration not stated), the Ki was determined as 1.3 µM.

Molecule `Cc1ccc(CNCC2(F)CCN(C(=O)c3ccc4[nH]nnc4c3)CC2)nc1` had a Ki of 0.91 µM.

`Cc1ccc(CNCC2(O)CCN(C(=O)c3ccsc3)CC2)nc1`: the Ki was found to be 0.12 µM. This Ki lies about 7.6-fold lower than the previous one.

For `Cc1ccc(CNCC2(F)CC3CCC(C2)N3C(=O)c2ccccc2)nc1` (configuration not stated), the Ki turned out to be 0.34 µM.

Regarding `Cc1ccc(CNCC2(F)CCN(C(=O)C34CC5CC(C)(CC(C)(C5)C3)C4)CC2)nc1`, the Ki was 0.47 µM.

Molecule `Cc1ccc(CNCC2(F)CCN(C(=O)c3ccc(-c4ccccc4)cc3)CC2)nc1` returned a Ki of 0.3 µM.

`Cc1ccc(CNCC2(F)CCN(C(=O)c3cc4ccc3CCc3ccc(cc3)CC4)CC2)nc1` gave a Ki of 0.32 µM.

Molecule `Cc1ccc(CNCC2(F)CCN(C(=O)c3ccc(-c4cccs4)s3)CC2)nc1` displayed a Ki of 0.42 µM.

As to `Cc1ccc(CNCC2(F)CCN(C(=O)c3sccc3-n3cccc3)CC2)nc1`, the affinity corresponds to a Ki of 0.36 µM.

`Cc1ccc(CNCC2(F)CCN(C(=O)c3ccc(-c4ccccn4)s3)CC2)nc1` returned an inhibition constant Ki of 0.47 µM. The Ki values of the last two molecules are within 1.5-fold of each other.

As for `Cc1ccc(CNCC2(F)CCN(C(=O)c3cc(Br)c(Br)s3)CC2)nc1`, the affinity corresponds to a Ki of 0.0048 µM. This Ki lies about 98-fold lower than the previous one.

For `Cc1ccc(CNCC2(F)CCN(C(=O)c3ccc(-c4ccccc4)s3)CC2)nc1`, affinity was put at a Ki of 0.5 µM.

On to `Cc1ccc(CNCC2(F)CCN(C(=O)c3cccc(-c4ccccc4)c3)CC2)nc1`, for which the Ki came to 0.069 µM.

Consider `Cc1ccc(CNCC2(F)CCN(C(=O)c3ccsc3Br)CC2)nc1`, for which the affinity corresponds to a Ki of 0.016 µM.

For the molecule `Cc1ccc(CNCC2(F)CCN(C(=O)C34CC5CC(C)(CC(Br)(C5)C3)C4)CC2)nc1` (configuration not stated), the Ki amounted to 0.46 µM. Against the preceding molecule, the Ki is about 29-fold higher.

As to `Cc1ccc(CNCC2(F)CCN(C(=O)c3cc4cc(Br)ccc4s3)CC2)nc1`, the affinity corresponds to a Ki of 0.22 µM.

`Cc1ccc(CNCC2(F)CCN(C(=O)c3cc(Br)c(Br)o3)CC2)nc1` had a Ki of 0.0089 µM.

In the case of `Cc1ccc(CNCC2(F)CCN(C(=O)c3ccc(-c4csc(C)n4)s3)CC2)nc1`, affinity was put at a Ki of 0.45 µM.

On to `Cc1ccc(CNCC2(O)CCN(C(=O)c3ccccc3)CC2)nc1`, for which the Ki came to 0.079 µM.

`CCC12CC3CC(C1)CC(C(=O)N1CCC(F)(CNCc4ccc(C)cn4)CC1)(C3)C2` showed a Ki of 0.029 µM. Compared with the last molecule, the Ki is about 2.7-fold lower.

`Cc1ccc(CNCC2(F)CC3CCC(C2)N3C(=O)c2ccc(F)c(Cl)c2)nc1` (configuration not stated) returned a Ki of 0.11 µM.

Molecule `Cc1ccc(CNCC2(F)CCN(C(=O)c3ccccc3-c3ccccc3)CC2)nc1` showed an inhibitory constant (Ki) of 0.33 µM. Against the preceding molecule, the Ki is about 3-fold higher.

Turning to `Cc1ccc(CNCC2(F)CC3CCC(C2)N3C(=O)c2ccsc2)nc1` (configuration not stated), the Ki amounted to 0.26 µM.

`Cc1ccc(CNCC2(F)CCN(C(=O)c3cc[nH]n3)CC2)nc1` gave a Ki of 0.91 µM.

`Cc1ccc(CNCC2(F)CCN(C(=O)c3coc(Br)c3)CC2)nc1` registered a Ki of 0.026 µM.

In the case of `Cc1ccc(CNC[C@@]2(O)C[C@H]3CCC[C@@H](C2)N3C(=O)c2ccccc2)nc1` (stereo in doubt; 43), the Ki amounted to 1.6 µM. Compared with the last molecule, the Ki is about 62-fold higher.

Consider `Cc1ccc(CNCC2(F)CCN(C(=O)c3ccc[nH]3)CC2)nc1`, for which the Ki is 0.66 µM.

The target of a further experiment is T1, 5-hydroxytryptamine receptor 1A (Homo sapiens) (UniProt P08908).
T1 sequence (whole entry): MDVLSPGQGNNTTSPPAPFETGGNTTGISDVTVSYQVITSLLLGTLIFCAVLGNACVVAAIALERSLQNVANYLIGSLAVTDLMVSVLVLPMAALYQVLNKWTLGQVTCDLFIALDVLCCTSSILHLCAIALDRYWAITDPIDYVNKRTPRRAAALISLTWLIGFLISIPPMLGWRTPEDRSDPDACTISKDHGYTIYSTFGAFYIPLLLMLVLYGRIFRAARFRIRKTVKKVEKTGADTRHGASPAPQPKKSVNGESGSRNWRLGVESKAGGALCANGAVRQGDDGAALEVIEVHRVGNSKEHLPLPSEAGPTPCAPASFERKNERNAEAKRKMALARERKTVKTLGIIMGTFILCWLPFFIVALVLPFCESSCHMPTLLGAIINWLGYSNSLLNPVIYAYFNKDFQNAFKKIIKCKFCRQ
In words: Intrinsic activity at human 5-HT1A receptor expressed in CHO cells assessed as increase of serotonin-induced [35S]GTPgammaS binding relative to serotonin. Type of experiment: functional, cell-based. Put shortly:
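Membranes from CHO cells stably expressing human 5-HT1A were incubated with 0.1 nM [35S]GTPγS and test compound at eight concentrations (0.01-10000 nM), in hexaduplicate. Values come from a mean curve of four experiments. Emax is expressed relative to the maximal serotonin effect.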
On the technique in general: GTPγS is a poorly hydrolysed GTP analogue; its binding reports G protein activation.
A word on the Emax: it is the size of the effect at its maximum, as opposed to the concentration needed. Regarding `Cc1ccc(CNC[C@@]2(O)C[C@H]3CC[C@@H](C2)N3C(=O)c2ccccc2)nc1` (stereo in doubt; 38), the Emax is < 10%.

As for `Cc1ccc(CNC[C@@]2(O)C[C@H]3CC[C@@H](C2)N3C(=O)c2ccccc2)nc1` (stereo in doubt; 34), the Emax worked out at 113%.

Values taken from ChEMBL document CHEMBL1255227, “Novel pyridylmethylamines as highly selective 5-HT(1A) superagonists” (J Med Chem, 2010).
